Reference: ChEMBL document CHEMBL4020838, “The Discovery of ( S)-1-(6-(3-((4-(1-(Cyclopropanecarbonyl)piperidin-4-yl)-2-methylphenyl)amino)-2,3-dihydro-1 H-inden-4-yl)pyridin-2-yl)-5-methyl-1 H-pyrazole-4-carboxylic Acid, a Soluble Guanylate Cyclase Activator Specifically Designed for Topical Ocular Delivery as a Therapy for Glaucoma” (J Med Chem, 2018)
Activity calls are given as the source filed them. The calls are words filed in the database; no cut-off is given here.

How the values were obtained:
[1] = Activation of HUVEC-derived soluble guanylate cyclase expressed in CHOK1 cells assessed as increase in cGMP production after 1 hr by HTRF assay; assay type: cell-based
In short: (§1)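 High-throughput assay in Chinese hamster ovary cells expressing sGC. cGMP was measured across a dose range. EC50 and Emax (maximal cGMP produced) were taken from the dose-response curve.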

Homo sapiens [2] = species on record: Homo sapiens; experiment: Activation of HUVEC-derived soluble guanylate cyclase expressed in CHOK1 cells assessed as increase in cGMP production after 1 hr by HTRF assay relative to 1-{6-[5-chloro-2-({4-[trans-4-(trifluoromethyl)cyclohexyl]-benzyl}oxy)phenyl)pyridin-2-yl)-5-(trifluoromethyl)-1H-pyrazole-4-carboxylic acid; assay type: cell-based; in short: as §1
[3] = Activation of soluble guanylate cyclase in human GTM3 cells assessed as increase in cGMP production after 30 mins by fluorescence assay; assay type: cell-based
In short: (§2)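 Immortalized glaucomatous trabecular meshwork (GTM-3) cells expressing endogenous levels of sGC were used. cGMP was read across a dose range. EC50 and Emax were derived from the dose-response curve.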

Homo sapiens [4] = species on record: Homo sapiens; experiment: Activation of soluble guanylate cyclase in human GTM3 cells assessed as increase in cGMP production after 30 mins by fluorescence assay relative to 1-{6-[5-chloro-2-({4-[trans-4-(trifluoromethyl)cyclohexyl]-benzyl}oxy)phenyl)pyridin-2-yl)-5-(trifluoromethyl)-1H-pyrazole-4-carboxylic acid; assay type: cell-based; in short: as §2
Cynomolgus monkey = experiment: Reduction of intraocular pressure in laser-induced ocular hypertensive cynomolgus monkey at 30 ug administered as single topical dose measured after 6 to 24 hrs; assay type: functional; conditions: Macaca fascicularis

EC50 ([1]; CHO-K1, 1 h) | SMILES | Emax (Homo sapiens [2]) | Emax (Homo sapiens [4]) | also measured
4.5 nM | Cc1cc(C2CCN(C(=O)C3CC3)CC2)ccc1OCc1ccsc1-c1cccc(-n2ncc(C(=O)O)c2C(F)(F)F)n1 | 102% | – | –
< 0.5 nM | Cc1cc(C2CCN(C(=O)C3CC3)CC2)ccc1OCc1c(C)csc1-c1cccc(-n2ncc(C(=O)O)c2C(F)(F)F)n1 | 100% | 100% | EC50 ([3]; Homo sapiens, GTM3, 0.5 h): 40 nM
430 nM | Cc1cc(C2CCN(CC3CC3)CC2)ccc1OCc1ccsc1-c1cccc(-n2ncc(C(=O)O)c2C(F)(F)F)n1 | 88% | – | –
2 nM | CCc1cc(COc2ccc(C3CCN(C(=O)C4CC4)CC3)cc2C)c(-c2cccc(-n3ncc(C(=O)O)c3C(F)(F)F)n2)s1 | 103% | 68% | EC50 ([3]; Homo sapiens, GTM3, 0.5 h): 180 nM
0.35 nM | Cc1cc(C2CCN(C(=O)C3CC3)CC2)ccc1OCC1=C(c2cccc(-n3ncc(C(=O)O)c3C(F)(F)F)n2)CCCC1 | 101% | 110% | EC50 ([3]; Homo sapiens, GTM3, 0.5 h): 85 nM
25 nM | CCC(=O)N1CCC(c2ccc(OCc3ccsc3-c3cccc(-n4ncc(C(=O)O)c4C(F)(F)F)n3)cc2)CC1 | 101% | – | –
6 nM | CCc1csc(-c2cccc(-n3ncc(C(=O)O)c3C(F)(F)F)n2)c1COc1ccc(C2CCN(C(=O)C3CC3)CC2)cc1C | 105% | 70% | EC50 ([3]; Homo sapiens, GTM3, 0.5 h): 160 nM
1 nM | CCc1cc(OCC2=C(c3cccc(-n4ncc(C(=O)O)c4C(F)(F)F)n3)CCCC2(C)C)ccc1C1CCN(C(=O)C2CC2)CC1 | 99% | 71% | EC50 ([3]; Homo sapiens, GTM3, 0.5 h): 140 nM
4200 nM | Cc1cc(C2CCNCC2)ccc1OCc1ccsc1-c1cccc(-n2ncc(C(=O)O)c2C(F)(F)F)n1 | 73% | – | –
< 0.1 nM | Cc1cc(COc2ccc(C3CCN(C(=O)C4CC4)CC3)cc2C)c(-c2cccc(-n3ncc(C(=O)O)c3C(F)(F)F)n2)s1 | 101% | 100% | EC50 ([3]; Homo sapiens, GTM3, 0.5 h): 53 nM
162 nM | Cc1c(C(=O)O)cnn1-c1nc(-c2cccc(C(F)(F)F)c2)cs1 | 105% | – | –
0.15 nM | Cc1cc(C2CCN(C(=O)C3CC3)CC2)ccc1OCc1cc(Cl)sc1-c1cccc(-n2ncc(C(=O)O)c2C(F)(F)F)n1 | 99% | 97% | EC50 ([3]; Homo sapiens, GTM3, 0.5 h): 520 nM
2.5 nM | Cc1cc(C2CCN(C(=O)C3CC3)CC2)ccc1OCC1=C(c2cccc(-n3ncc(C(=O)O)c3C(F)(F)F)n2)CCC1 | 101% | – | –
– | Cc1cc(C2CCN(C(=O)C3CC3)CC2)ccc1OC1CCc2cccc(-c3cccc(-n4ncc(C(=O)O)c4C(F)(F)F)n3)c21 (single isomer, unassigned; (+)) [listing 1 of 2 here] | – | – | EC50 [1]: 1 nM; EC50 ([3]; Homo sapiens, GTM3, 0.5 h): 10 nM
2.5 nM | Cc1cc(C2CCN(C(=O)C3CC3)CC2)ccc1OC1CCc2cccc(-c3cccc(-n4cc(C(=O)O)cn4)n3)c21 (single isomer, unassigned; (+)) | 103% | 70% | EC50 ([3]; Homo sapiens, GTM3, 0.5 h): 320 nM
– | CCc1cc(OCC2=C(c3cccc(-n4ncc(C(=O)O)c4C(F)(F)F)n3)CCCC2C)ccc1C1CCN(C(=O)C2CC2)CC1 (single isomer, unassigned; (+)) | 102% | 85% | –
– | CCc1cc(OCC2=C(c3cccc(-n4ncc(C(=O)O)c4C)n3)CCCC2C)ccc1C1CCN(C(=O)C2CC2)CC1 (single isomer, unassigned; (+)) | 101% | 120% | Activity (Cynomolgus monkey): Active

EC50 ([1]; CHO-K1, 1 h) | SMILES | Emax (Homo sapiens [2]) | Emax (Homo sapiens [4]) | also measured
– | Cc1cc(C2CCN(C(=O)C3CC3)CC2)ccc1NC1CCc2cccc(-c3cccc(-n4ncc(C(=O)O)c4C(F)(F)F)n3)c21 (single isomer, unassigned; (+)) | 100% | 89% | –
– | Cc1cc(C2CCN(C(=O)C3CC3)CC2)ccc1OC1CCc2cccc(-c3cccc(-n4ncc(C(=O)O)c4C(F)(F)F)n3)c21 (single isomer, unassigned; (+)) [listing 2 of 2 here] | 102% | 100% | –
– | Cc1cc2c(c(-c3cccc(-n4ncc(C(=O)O)c4C(F)(F)F)n3)c1)C(Nc1ccc(C3CCN(C(=O)C4CC4)CC3)cc1C)CC2 (single isomer, unassigned; (+)) | 101% | 85% | –
– | Cc1cc(C2CCN(C(=O)C3CC3)CC2)ccc1OC1CCc2cccc(-c3cccc(-n4ncc(C(=O)O)c4C(F)(F)F)n3)c21 (single isomer, unassigned; (-)) [listing 1 of 2 here] | – | – | EC50 [1]: 7 nM
– | Cc1cc(C2CCN(C(=O)C3CC3)CC2)ccc1NC1CCc2cccc(-c3cccc(-n4ncc(C(=O)O)c4C(F)(F)F)n3)c21 (single isomer, unassigned; (-)) [listing 1 of 2 here] | – | – | EC50 [1]: 37 nM; EC50 [3]: 1200 nM
– | Cc1cc2c(c(-c3cccc(-n4ncc(C(=O)O)c4C(F)(F)F)n3)c1)C(Nc1ccc(C3CCN(C(=O)C4CC4)CC3)cc1C)CC2 (single isomer, unassigned; (-)) [listing 1 of 2 here] | – | – | EC50 [1]: 24 nM
– | Cc1cc(C2CCN(C(=O)C3CC3)CC2)ccc1NC1CCc2cccc(-c3cccc(-n4ncc(C(=O)O)c4C(F)(F)F)n3)c21 (single isomer, unassigned; (-)) [listing 2 of 2 here] | 101% | 97% | –
– | Cc1cc(C2CCN(C(=O)C3CC3)CC2)ccc1OC1CCc2cccc(-c3cccc(-n4ncc(C(=O)O)c4C(F)(F)F)n3)c21 (single isomer, unassigned; (-)) [listing 2 of 2 here] | 100% | – | –
– | Cc1cc2c(c(-c3cccc(-n4ncc(C(=O)O)c4C(F)(F)F)n3)c1)C(Nc1ccc(C3CCN(C(=O)C4CC4)CC3)cc1C)CC2 (single isomer, unassigned; (-)) [listing 2 of 2 here] | 99% | – | –
– | Cc1cc(C2CCN(C(=O)C3CC3)CC2)ccc1NC1CCc2cccc(-c3cccc(-n4ncc(C(=O)O)c4C)n3)c21 (stereo in doubt; (+)-23) | 104% | 106% | Activity (Cynomolgus monkey): Active
– | CCc1cc(OCC2=C(c3cccc(-n4ncc(C(=O)O)c4C(F)(F)F)n3)CCCC2C)ccc1C1CCN(C(=O)C2CC2)CC1 (stereo in doubt; (-)-17) [listing 1 of 2 here] | – | – | EC50 [1]: 9 nM; EC50 [3]: 170 nM
– | CCc1cc(OCC2=C(c3cccc(-n4ncc(C(=O)O)c4C(F)(F)F)n3)CCCC2C)ccc1C1CCN(C(=O)C2CC2)CC1 (stereo in doubt; (-)-17) [listing 2 of 2 here] | 100% | 63% | –
– | Cc1cc(C2CCN(C(=O)C3CC3)CC2)ccc1NC1CCc2cccc(-c3cccc(-n4ncc(C(=O)O)c4C)n3)c21 (stereo in doubt; (-)-23) [listing 1 of 2 here] | – | – | EC50 [1]: 17 nM; EC50 [3]: 490 nM
– | Cc1cc(C2CCN(C(=O)C3CC3)CC2)ccc1NC1CCc2cccc(-c3cccc(-n4ncc(C(=O)O)c4C)n3)c21 (stereo in doubt; (-)-23) [listing 2 of 2 here] | 102% | 82% | –
– | CCc1cc(OCC2=C(c3cccc(-n4ncc(C(=O)O)c4C)n3)CCCC2C)ccc1C1CCN(C(=O)C2CC2)CC1 (stereo in doubt; (-)-24) [listing 1 of 2 here] | – | – | EC50 [1]: 3 nM
– | CCc1cc(OCC2=C(c3cccc(-n4ncc(C(=O)O)c4C)n3)CCCC2C)ccc1C1CCN(C(=O)C2CC2)CC1 (stereo in doubt; (-)-24) [listing 2 of 2 here] | 101% | – | –
1 nM | O=C(O)CCCCN(CCc1ccccc1OCc1ccc(CCc2ccccc2)cc1)Cc1ccc(C(=O)O)cc1 [CINACIGUAT] | 93% | 15% | EC50 ([3]; Homo sapiens, GTM3, 0.5 h): 4 nM

SMILES | EC50 ([1]; CHO-K1, 1 h) | Emax (Homo sapiens [2]) | Emax (Homo sapiens [4]) | also measured
O=C(Nc1ccc(S(=O)(=O)N2CCOCC2)cc1)c1cc(Cl)ccc1NS(=O)(=O)c1ccc(Cl)s1 | 870 nM | 95% | – | –
